In ChEMBL document CHEMBL1135737, “Water stability and cytotoxic activity relationship of a series of ferrocenium derivatives. ESR insights on the radical production during the degradation process” (J Med Chem, 2002):

How the values were obtained:
MCF7 [1] = experiment: In vitro cytotoxicity of compound against MCF-7 cell line expressed as percent of viable cells compared to untreated control at a concentration of 10 uM; format: functional, cell-based; settings: Homo sapiens
In short: (§1)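 First screen: exponential-phase MCF-7 cells (DMEM with 25 mM HEPES, 10% FCS, 37 °C, 5% CO2), 250000/well, given the ferrocenium salt 5–500 μM continuously for 48 h from 24 h after seeding. MTT (5 mg/mL in saline) added for 60 min; formazan read at 570 nm with 690 nm correction. Percent viable versus untreated control; mean of three replications.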

MCF7 [2] = experiment: In vitro cytotoxicity of compound against MCF-7 cell line expressed as percent of viable cells compared to untreated control at a concentration of 100 uM; format: functional, cell-based; settings: Homo sapiens; in short: as §1
MCF7 [3] = experiment: In vitro cytotoxicity of compound against MCF-7 cell line expressed as percent of viable cells compared to untreated control at a concentration of 5 uM; format: functional, cell-based; settings: Homo sapiens; in short: as §1
MCF7 [4] = experiment: In vitro cytotoxicity of compound against MCF-7 cell line expressed as percent of viable cells compared to untreated control at a concentration of 50 uM; format: functional, cell-based; settings: Homo sapiens; in short: as §1
MCF7 [5] = experiment: In vitro cytotoxicity of compound against MCF-7 cell line expressed as percent of viable cells compared to untreated control at a concentration of 500 uM; format: functional, cell-based; settings: Homo sapiens; in short: as §1
MCF7 [6] = experiment: Concentration required to reduce to 50% the number of MCF-7 cells with respect to untreated control after exposure to compound for 24 h; format: functional, cell-based, Homo sapiens
In short: (§2)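 MCF-7 cells (DMEM with 25 mM HEPES, 2 mM L-glutamine, 10% FCS; 37 °C, 5% CO2) in exponential growth, 250000 cells/well, dosed after 24 h at 10, 50, 100, 500 μM for 2, 12, 24 or 48 h. Medium then replaced; MTT read at 570 nm (690 nm background) 5 days from start, versus time-matched washed control. IC50 from three replications.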

MCF7 [7] = experiment: In vitro cytotoxicity against MCF-7 cell line expressed as percent of viable cells compared to untreated control at a concentration of 20 uM; format: functional, cell-based; settings: Homo sapiens
In short: (§3)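 Exponential-phase MCF-7 cells, grown in DMEM with 25 mM HEPES, 2 mM L-glutamine and 10% FCS at 37 °C and 5% CO2, were seeded at 250000 cells/well. After 24 h they got a single agent for 24 h at 10, 20, 35, 50 or 70 μM, then fresh medium. Viability was read by MTT (570 nm, 690 nm background) 5 days from treatment start, as % of untreated control.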

MCF7 [8] = experiment: In vitro cytotoxicity against MCF-7 cell line expressed as percent of viable cells compared to untreated control at a concentration of 35 uM; format: functional, cell-based; settings: Homo sapiens; in short: as §3
MCF7 [9] = experiment: In vitro cytotoxicity against MCF-7 cell line expressed as percent of viable cells compared to untreated control at a concentration of 50 uM; format: functional, cell-based; settings: Homo sapiens; in short: as §3
MCF7 [10] = experiment: In vitro cytotoxicity against MCF-7 cell line expressed as percent of viable cells compared to untreated control at a concentration of 70 uM; format: functional, cell-based; settings: Homo sapiens; in short: as §3
MCF7 [11] = experiment: In vitro cytotoxicity against MCF-7 cell line expressed as percent of viable cells compared to untreated control at a concentration of 10 uM; format: functional, cell-based; settings: Homo sapiens; in short: as §3
MCF7 [12] = experiment: Concentration required to reduce to 50% the number of MCF-7 cells with respect to untreated control after exposure to compound for 12 h; format: functional, cell-based, Homo sapiens; in short: as §2
MCF7 [13] = experiment: Concentration required to reduce to 50% the number of MCF-7 cells with respect to untreated control after exposure to compound for 2 h; format: functional, cell-based, Homo sapiens; in short: as §2
MCF7 [14] = experiment: Concentration required to reduce to 50% the number of MCF-7 cells with respect to untreated control after exposure to compound for 48 h; format: functional, cell-based, Homo sapiens; in short: as §2
MCF7 [15] = experiment: In vitro cytotoxicity against MCF-7 cell line expressed as percent of viable cells compared to untreated control at a concentration of 10 uM for 24 h; format: functional, cell-based; settings: Homo sapiens
In short: (§4)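 Viability in MCF-7 cells (DMEM, 25 mM HEPES, 10% FCS, 37 °C, 5% CO2) seeded 250000/well and treated after 24 h for 24 h. Medium then replaced with fresh; MTT formazan read at 570 nm minus 690 nm, 5 days after treatment start. Percent of the untreated control washed at the same time; mean of three independent experiments.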

MCF7 [16] = experiment: In vitro cytotoxicity against MCF-7 cell line expressed as percent of viable cells compared to untreated control at a concentration of 100 uM for 24 h; format: functional, cell-based; settings: Homo sapiens; in short: as §4
MCF7 [17] = experiment: In vitro cytotoxicity against MCF-7 cell line expressed as percent of viable cells compared to untreated control at a concentration of 50 uM for 24 h; format: functional, cell-based; settings: Homo sapiens; in short: as §4
MCF7 [18] = experiment: In vitro cytotoxicity against MCF-7 cell line expressed as percent of viable cells compared to untreated control at a concentration of 500 uM for 24 h; format: functional, cell-based; settings: Homo sapiens; in short: as §4
MCF7 [19] = experiment: In vitro cytotoxicity against MCF-7 cell line as percent of viable cells compared to control at a concentration of 15 uM; format: functional, cell-based; settings: Homo sapiens
MCF7 [20] = experiment: In vitro cytotoxicity against MCF-7 cell line as percent of viable cells compared to control at a concentration of 20 uM; format: functional, cell-based; settings: Homo sapiens
MCF7 [21] = experiment: In vitro cytotoxicity against MCF-7 cell line as percent of viable cells compared to control at a concentration of 30 uM; format: functional, cell-based; settings: Homo sapiens
MCF7 [22] = experiment: In vitro cytotoxicity against MCF-7 cell line as percent of viable cells compared to control at a concentration of 40 uM; format: functional, cell-based; settings: Homo sapiens
MCF7 [23] = experiment: In vitro cytotoxicity against MCF-7 cell line as percent of viable cells compared to control at a concentration of 5 uM; format: functional, cell-based; settings: Homo sapiens
MCF7 [24] = experiment: In vitro cytotoxicity against MCF-7 cell line as percent of viable cells compared to control at a concentration of 10 uM; format: functional, cell-based; settings: Homo sapiens

Row | Substance | Viable cells (MCF7 [1]) [%] | Viable cells (MCF7 [2]) [%] | Viable cells (MCF7 [3]) [%] | Viable cells (MCF7 [4]) [%] | Viable cells (MCF7 [5]) [%] | IC50 (MCF7 [6]) [µM] | further results
1 | 1,1'-dimethylferrocenium tetrafluoroborate | 100 | 90 | 99 | 93 | 17 | – | –
2 | BLEOMYCIN [listing 1 of 2 here] | – | – | – | – | – | 53 | –
3 | BLEOMYCIN [listing 2 of 2 here] | – | – | – | – | – | – | Viable cells (MCF7 [7]): 65%; Viable cells (MCF7 [8]): 57%; Viable cells (MCF7 [9]): 48%; Viable cells (MCF7 [10]): 51%; Viable cells (MCF7 [11]): 69%
4 | DECAMETHYLFERROCENIUM TETRAFLUOROBORATE | – | – | – | – | – | 58 | IC50 (MCF7 [12]): 74 µM; IC50 (MCF7 [13]): 86 µM; IC50 (MCF7 [14]): 35 µM
5 | FERROCENIUM TETRAFLUOROBORATE [listing 1 of 2 here] | – | – | – | – | – | 256 | IC50 (MCF7 [12]): 238 µM; IC50 (MCF7 [13]): 308 µM; IC50 (MCF7 [14]): 249 µM
6 | FERROCENIUM TETRAFLUOROBORATE [listing 2 of 2 here] | 98 | 99 | 100 | 100 | 13 | – | –
7 | FERROCENIUMBORONIC ACID TETRAFLUOROBORATE | 101 | 98 | 102 | 101 | 8 | – | –
8 | [sequence] ACID TETRAFLUOROBORATE | 98 | 97 | 100 | 97 | 17 | – | –
9 | [sequence] TETRAFLUOROBORATE | 88 | 10 | 100 | 32 | 11 | – | Viable cells (MCF7 [15]): 99%; Viable cells (MCF7 [16]): 14%; Viable cells (MCF7 [17]): 64%; Viable cells (MCF7 [18]): 4%; Viable cells (MCF7 [19]): 34%; Viable cells (MCF7 [20]): 13%; Viable cells (MCF7 [21]): 7%; Viable cells (MCF7 [22]): 3%; Viable cells (MCF7 [23]): 94%; Viable cells (MCF7 [24]): 88%
